Test results reported in PubChem BioAssay AID743247 (Broad Institute, 2014).
Where “and” joins values, the source holds several entries; their conditions need not be identical. Identical values can stand only once. The whole screen tested about 350,000 compounds, of which about 300 (0.086%) were called active. The sample holds actives, similar compounds and a random draw of the others, so the mix is not that of the screen. Unmarked numbers belong to inactive results.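 The calls were made as follows: active = mean inhibition across replicates of 30% or more, regardless of how many single replicates reach that level; inconclusive = mean under 30% yet at least half of replicates reach 30%; inactive = the rest.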

Assay: inhibitors of fibronectin matrix deposition, primary screen, AH1F cells, Alexa488-fibronectin fluorescence, plate reader (AID 743247);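 also: positive control wells lacked labelled fibronectin entirely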
Details: AH1F fibroblasts, overnight, at 12.6 µM, active compounds read high
In short: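 Measured by – fluorescence 485/525 nm · System – AH1F fibroblast monolayer, labelled fibronectin deposition · Amount – 10000 cells per well · Buffer or medium – serum-reduced DMEM (2% serum) · Doses – single dose, pinned · Also added – fluorescent fibronectin at 24 nM final · Schedule – 1 h cell attachment, overnight exposure to compound and label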

Question: Which inhibition does the source give for `Cc1ccc(CS(=O)(=O)c2ncc(Cl)c(C(=O)Nc3nnc(C)s3)n2)cc1` here?
Answer: Its inhibition is 0.254%.

Question: Which inhibition does the source give for `O=C(C1CCC1)N1CC(=O)N2[C@H](CO)[C@H](c3ccc(C#CCc4ccccc4)cc3)[C@@H]2C1` here?
Answer: Its inhibition is -13.2%.

Question: Which inhibition does the source give for `CC(=O)N1C[C@@H]2C(c3ccccc3)[C@@H](C1)N2C(=O)NC(C)C` (stereo partly drawn) here?
Answer: Its inhibition is -6.49%.

Question: For `CN1C(=O)c2cc(NC(=O)Cc3ccccc3)ccc2OC[C@H]2O[C@H](CC(=O)NCc3ccc(Cl)cc3)CC[C@H]21`, which inhibition is on record?
Answer: Its inhibition is 1.06%.

Question: For `CCC(=O)Nc1ccc2c(c1)C(=O)N(C)C[C@H](OC)[C@@H](C)CN(Cc1nccs1)[C@H](C)CO2`, which inhibition is on record?
Answer: The inhibition was 8.21%.

Question: For `C[C@H](CO)N1C[C@H](C)[C@@H](CN(C)Cc2ccc(Cl)c(Cl)c2)Oc2ccc(NC(=O)Cn3cnnn3)cc2CC1=O`, which inhibition is on record?
Answer: Its inhibition is -6.99%.

Question: Which inhibition does the source give for `CC(=O)N(C)C[C@@H]1Oc2ccc(NC(=O)NC(C)C)cc2C(=O)N(C)C[C@H]1C` here?
Answer: Its inhibition is 0.044%.

Question: Which inhibition does the source give for `CCOC(=O)c1cnc(SCc2nc(N)nc(Nc3ccc(OC)cc3)n2)nc1N` here?
Answer: The inhibition was 14.2% (active).

Question: For `CO[C@H]1CN(C)C(=O)c2cc(NS(=O)(=O)c3ccccc3)ccc2OC[C@@H](C)N(Cc2nccs2)C[C@@H]1C`, which inhibition is on record?
Answer: The inhibition was -0.524%.

Question: Which inhibition does the source give for `O=C(Nc1cc(S(=O)(=O)N2CCCCC2)ccc1Cl)C1COc2ccccc2O1` (stereo not drawn) here?
Answer: Its inhibition is 1.13%.

Question: For `CC(C)NC(=O)N[C@@H]1C=C[C@@H](CC(=O)N2CCCCC2)O[C@@H]1CO`, which inhibition is on record?
Answer: The inhibition was -8.74%.

Question: For `CNC[C@H]1Oc2ccc(NC(=O)Nc3ccc(F)cc3)cc2C(=O)N([C@@H](C)CO)C[C@@H]1C`, which inhibition is on record?
Answer: The inhibition was -0.84%.

Question: With `C[C@H]1CN([C@@H](C)CO)C(=O)c2c(c3ccccc3n2C)-c2ccccc2CO[C@@H]1CN(C)CC1CCCCC1` as the compound, how does the inhibition read?
Answer: The inhibition was -4.72%.

Question: For `Cc1ccc(S(=O)(=O)Nc2ccc3c(c2)C(=O)N([C@@H](C)CO)C[C@@H](C)[C@@H](CN(C)Cc2ccc(C(F)(F)F)cc2)OCCCC[C@@H](C)O3)cc1`, which inhibition is on record?
Answer: Its inhibition is 7.11%.

Question: For `C[C@H]1CN(C)C(=O)c2cc(N(C)C)ccc2O[C@H]1CN(C)C(=O)OC(C)(C)C`, which inhibition is on record?
Answer: Its inhibition is -2.56%.

Question: Which inhibition does the source give for `O=C(NCc1ccc(F)cc1)[C@@H]1[C@@H](CO)[C@@H]2Cn3c(cccc3=O)[C@@H]2N1C(=O)c1cccnc1` here?
Answer: Its inhibition is 12.8%.

Question: For `O=C(C[C@@H]1CC[C@@H](NC(=O)Nc2ccc(F)cc2)[C@H](CO)O1)NCCN1CCCC1`, which inhibition is on record?
Answer: The inhibition was 0.829%.

Question: With `COc1ccc2c3c(n(C)c2c1)[C@H](CO)NCC31CN(Cc2cc(F)ccc2F)C1` as the compound, how does the inhibition read?
Answer: Its inhibition is -4.09%.

Question: Which inhibition does the source give for `O=C(C1CCC1)N1CC2(C1)[C@H](c1ccccc1)[C@H](CO)N2Cc1nccs1` here?
Answer: The inhibition was 4.67%.

Question: Which inhibition does the source give for `Cc1cccc(CS(=O)(=O)c2ncc(Cl)c(C(=O)Nc3ccc(F)cc3)n2)c1` here?
Answer: Its inhibition is 34.8% (active).

Question: Which inhibition does the source give for `CO[C@H]1CN(C)C(=O)c2ccc(NC(C)=O)cc2OC[C@@H](C)N(C(=O)c2ccncc2)C[C@@H]1C` here?
Answer: The inhibition was -5.05%.

Question: With `CCOC(=O)C1CCCN(Cc2nc(N)nc(Nc3ccc(C)cc3)n2)C1` (stereo not drawn) as the compound, how does the inhibition read?
Answer: The inhibition was -4.21%.

Question: Which inhibition does the source give for `COCC(=O)Nc1ccc2c(c1)OC[C@H](C)N(C)C[C@H](C)[C@@H](OC)CN(C)C2=O` here?
Answer: Its inhibition is -14.1%.

Question: For `CC(=O)N(C)C[C@H]1Oc2ncc(C#Cc3ccc(F)cc3)cc2C(=O)N([C@H](C)CO)C[C@@H]1C`, which inhibition is on record?
Answer: The inhibition was 11.6%.

Question: Which inhibition does the source give for `CN(C)CC(=O)N[C@@H]1CC[C@H](CCn2cc(C3CCCC3)nn2)O[C@H]1CO` here?
Answer: Its inhibition is 5.53%.

Question: With `O=C1N[C@H](c2ccccc2)COCc2cn(nn2)CC[C@@H]1Cc1ccc(Cl)cc1` as the compound, how does the inhibition read?
Answer: The inhibition was -8.81%.

Question: For `C/C=C/c1ccc(C2[C@H]3CNC[C@@H]2N3CC2CCOCC2)cc1` (stereo partly drawn), which inhibition is on record?
Answer: Its inhibition is 3.6%.

Question: For `CN(C)c1ccc2c(c1)[C@H]1C[C@H](CC(=O)NCc3ccc(Cl)cc3)O[C@H](CO)[C@H]1O2`, which inhibition is on record?
Answer: The inhibition was 1.04%.

Question: Which inhibition does the source give for `C[C@H](CO)N1C[C@H](C)[C@@H](CN(C)C(=O)Cc2ccccn2)Oc2cc(-c3cccc(C(=O)N(C)C)c3)ccc2S1(=O)=O` here?
Answer: The inhibition was 3.4%.

Question: With `CCCNC(=O)N1[C@@H]2CNC[C@H]1C2c1ccc(-c2cccc(C)c2)cc1` (stereo partly drawn) as the compound, how does the inhibition read?
Answer: Its inhibition is -3.69% and -7.75%.

Question: Which inhibition does the source give for `Cc1noc(C)c1S(=O)(=O)N(C)C[C@H]1Oc2ccc(N(C)C)cc2C(=O)N([C@H](C)CO)C[C@@H]1C` here?
Answer: Its inhibition is -9.54%.

Question: With `CC[C@H]1CC=CC[C@@H](C)Oc2ccccc2C(=O)N(C)[C@H](Cc2ccccc2)C(=O)N1` (mixture of isomers) as the compound, how does the inhibition read?
Answer: Its inhibition is 0.881%.

Question: Which inhibition does the source give for `COc1ccc(S(=O)(=O)N(C)C[C@@H]2Oc3ccc(NC(=O)Nc4cccc5ccccc45)cc3C(=O)N([C@H](C)CO)C[C@H]2C)cc1` here?
Answer: The inhibition was 9.82%.

Question: Which inhibition does the source give for `COc1ccccc1S(=O)(=O)N1C[C@@H](O)COC[C@H]2O[C@H](CC(=O)O)CC[C@@H]21` here?
Answer: Its inhibition is -7.66%.

Question: Which inhibition does the source give for `O=C1NCCCOCc2cn(nn2)CC[C@@H]1Cc1ccc(-c2ccccc2)cc1` here?
Answer: Its inhibition is 1.3%.

Question: With `CO[C@@H]1CN(C)C(=O)c2cc(NC(=O)C3CC3)ccc2OC[C@H](C)N(C(=O)CN(C)C)C[C@H]1C` as the compound, how does the inhibition read?
Answer: Its inhibition is -1.48%.

Question: For `CC(=O)N1[C@H](CO)[C@H](c2ccccc2)[C@H]1CN(C(=O)c1ccccc1F)C(C)C`, which inhibition is on record?
Answer: The inhibition was -2.39%.

Question: Which inhibition does the source give for `O=C(C[C@@H]1CC[C@@H](NC(=O)C2CC2)[C@@H](CO)O1)NCc1ccccc1Cl` here?
Answer: The inhibition was -5.16%.

Question: With `O=C1NCCOCc2cn(nn2)CC[C@@H]1Cc1ccccc1` as the compound, how does the inhibition read?
Answer: The inhibition was -3.44%.

Question: For `CC(=O)N(C)C[C@@H]1Oc2ccc(N)cc2CC(=O)N(C)C[C@H]1C`, which inhibition is on record?
Answer: Its inhibition is -1.05%.

Question: With `C[C@H](CO)N1C[C@H](C)[C@@H](CN(C)Cc2ccncc2)Oc2cc(Br)ccc2S1(=O)=O` as the compound, how does the inhibition read?
Answer: Its inhibition is -7.26%.

Question: For `CNC(=O)C[C@@H]1CC[C@@H]2[C@H](COc3ccc(NC(=O)c4cccs4)cc3C(=O)N2C)O1`, which inhibition is on record?
Answer: The inhibition was -9.79%.

Question: Which inhibition does the source give for `COc1ccc(S(=O)(=O)N2C[C@H](O)COC[C@@H]3O[C@H](CC(=O)NCCN4CCCCC4)CC[C@H]32)cc1` here?
Answer: The inhibition was 4.18%.

Question: For `CC(C)NC(=O)N(C)C[C@H]1Oc2ccc(N)cc2CC(=O)N(C)C[C@H]1C`, which inhibition is on record?
Answer: The inhibition was 3.3%.

Question: With `CN1c2ccc(-c3cccc(C#N)c3)cc2[C@H]2[C@H](CCN2S(=O)(=O)c2cccc(F)c2)[C@@H]1CO` as the compound, how does the inhibition read?
Answer: Its inhibition is 13.8%.

Question: With `Cc1cccc(NC(=O)c2nc(S(=O)(=O)Cc3ccccc3)ncc2Cl)c1` as the compound, how does the inhibition read?
Answer: The inhibition was 20.9%.

Question: With `COc1ccccc1C#Cc1ccc([C@H]2[C@@H](C#N)N(C(=O)C3CCCCC3)[C@@H]2CO)cc1` as the compound, how does the inhibition read?
Answer: The inhibition was -2.57%.

Question: Which inhibition does the source give for `C[C@@H]1CN([C@@H](C)CO)C(=O)Cc2cc(NC(=O)Nc3ccc4c(c3)OCO4)ccc2O[C@H]1CN(C)S(=O)(=O)c1ccccc1` here?
Answer: The inhibition was 0.36%.

Question: Which inhibition does the source give for `CCCN1C[C@@H](C)[C@@H](OC)CN(C)C(=O)c2cc(NC(=O)Nc3cccc(F)c3)ccc2OC[C@@H]1C` here?
Answer: The inhibition was -5.97%.

Question: With `C[C@@H]1CN([C@H](C)CO)S(=O)(=O)c2ccc(C#CC3CC3)cc2O[C@H]1CN(C)C(=O)C1CCCCC1` as the compound, how does the inhibition read?
Answer: The inhibition was -1.06%.

Question: For `O=C1N[C@H](Cc2ccccc2)COCc2cn(nn2)CC[C@@H]1Cc1ccc(-c2ccccc2)cc1`, which inhibition is on record?
Answer: The inhibition was 7.74%.

Question: Which inhibition does the source give for `O=C(c1cnccn1)N1CC(=O)N2[C@H](C1)[C@@H](c1ccc(C#CC3CCCC3)cc1)[C@@H]2CO` here?
Answer: The inhibition was 0.368%.

Question: With `CO[C@@H]1CN(C)C(=O)c2cc(NC(=O)c3cccc(Oc4ccccc4)c3)ccc2OC[C@H](C)NC[C@@H]1C` as the compound, how does the inhibition read?
Answer: The inhibition was 15.5%.
